What all share (conditions): in vivo
Series [1] in a line: Drug level in iv dosed dog lung by gamma-scintillation counting analysis. The format is ADME, organism-based, Canis lupus familiaris. The essentials:
(§1)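 Carbon-11-labeled hydantoin, 1–59 mCi of final product, dissolved in 1–1.5% aqueous NaOH and given iv to dogs. Distribution imaged serially for up to 2 hr or more with a scintillation camera fitted with a pinhole collimator (1-cm hyperbolic aperture), with whole-body scintiphotos at about 5 and 30 min. Readout is qualitative to semiquantitative; no coincidence imaging.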

The test system of series [2] is Liver. The series can be described thus: Drug level in iv dosed dog liver by gamma-scintillation counting analysis. In kind it is ADME, organism-based, Canis lupus familiaris. The essentials:
as §1

Series [3] concerns Canis familiaris. Briefly: Drug level in iv dosed dog by gamma-scintillation counting analysis. The format is ADME, organism-based, Canis lupus familiaris. The essentials: as §1
Series [4] in a line: Drug level in iv dosed dog kidney by gamma-scintillation counting analysis. The format is ADME, organism-based, Canis lupus familiaris. An outline of the steps: as §1
The nature of series [5]: Drug excretion in iv dosed dog urine by gamma-scintillation counting analysis. The format is ADME, organism-based, Canis lupus familiaris. An outline of the steps:
as §1

Series [6] has as its system Brain. Briefly: Drug level in iv dosed dog brain after 5 to 30 mins by gamma-scintillation counting analysis. In kind it is ADME, organism-based, Canis lupus familiaris. An outline of the steps:
as §1

The nature of series [7]: Drug excretion in iv dosed dog bile after 5 to 30 mins by gamma-scintillation counting analysis. In kind it is ADME, organism-based, Canis lupus familiaris. An outline of the steps:
as §1

Series [8] is described as follows: Drug level in iv dosed dog vein by gamma-scintillation counting analysis. The format is ADME, organism-based, Canis lupus familiaris. The essentials:
as §1

For series [9], the system named is Brain. The series can be described thus: Drug level in iv dosed dog brain by gamma-scintillation counting analysis. In kind it is ADME, organism-based, Canis lupus familiaris. The essentials: as §1
Series [10] can be described thus: Drug excretion in iv dosed dog bile by gamma-scintillation counting analysis. In kind it is ADME, organism-based, Canis lupus familiaris. The essentials: as §1
Series [11] relates to Brain. The series can be described thus: Drug level in iv dosed dog brain after 40 mins by gamma-scintillation counting analysis. In kind it is ADME, organism-based, Canis lupus familiaris. The essentials: (§2)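 Dogs received the 11C-labeled hydantoin iv in 1–1.5% aqueous NaOH. Organs and tissues were taken at necropsy 40 min after dosing and placed at fixed geometrical positions in front of a thallium-activated NaI scintillation detector. Detected scintillation events gave quantitative estimates of tissue activity.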

Series [12] can be described thus: Drug level in iv dosed dog cerebrospinal fluid after 40 mins by gamma-scintillation counting analysis. The format is ADME, organism-based, Canis lupus familiaris. An outline of the steps:
as §2

A short description of series [13]: Drug level in iv dosed dog blood after 40 mins by gamma-scintillation counting analysis. The format is ADME, organism-based, Canis lupus familiaris. The essentials:
as §2

A short description of series [14]: Drug level in iv dosed dog kidney after 40 mins by gamma-scintillation counting analysis. In kind it is ADME, organism-based, Canis lupus familiaris. The essentials:
as §2

Series [15] in a line: Drug level in iv dosed dog heart after 40 mins by gamma-scintillation counting analysis. The format is ADME, organism-based, Canis lupus familiaris. The essentials:
as §2

Series [16] can be described thus: Drug level in iv dosed dog skeletal muscle after 40 mins by gamma-scintillation counting analysis. In kind it is ADME, organism-based, Canis lupus familiaris, Muscle tissue. The essentials:
as §2

The nature of series [17]: Drug level in iv dosed dog lung after 40 mins by gamma-scintillation counting analysis. In kind it is ADME, organism-based, Canis lupus familiaris. The essentials:
as §2

Series [18] is described as follows: Drug level in iv dosed dog stomach after 40 mins by gamma-scintillation counting analysis. The format is ADME, organism-based, Canis lupus familiaris. The essentials:
as §2

The nature of series [19]: Drug level in iv dosed dog pancreas after 40 mins by gamma-scintillation counting analysis. In kind it is ADME, organism-based, Canis lupus familiaris. An outline of the steps:
as §2

Series [20] has as its system Liver. The series can be described thus: Drug level in iv dosed dog liver after 40 mins by gamma-scintillation counting analysis. In kind it is ADME, organism-based, Canis lupus familiaris. The essentials:
as §2

Series [21] in a line: Drug level in iv dosed dog mesenteric fat after 40 mins by gamma-scintillation counting analysis. In kind it is ADME, organism-based, Canis lupus familiaris. An outline of the steps:
as §2

The nature of series [22]: Drug level in iv dosed dog omentum after 40 mins by gamma-scintillation counting analysis. In kind it is ADME, organism-based, Canis lupus familiaris. An outline of the steps:
as §2

The test system of series [23] is Canis familiaris. The series can be described thus: Drug level in iv dosed dog after 5 to 30 mins by gamma-scintillation counting analysis. The format is ADME, organism-based, Canis lupus familiaris. The essentials: as §1
Series [24] can be described thus: Drug excretion in iv dosed dog urine after 1 hr by gamma-scintillation counting analysis. The format is ADME, organism-based, Canis lupus familiaris.
Series [25] concerns Nucleic Acid. The series can be described thus: Ratio of drug level in iv dosed dog brain to temporal muscle after 80 mins by gamma-scintillation counting analysis. In kind it is ADME, organism-based, Canis lupus familiaris. An outline of the steps: (§3)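 Dogs were dosed iv with 11C-labeled hydantoin. Tissues and fluids were collected at necropsy 73 or 80 min post-dose and counted at fixed geometry in front of a thallium-activated NaI scintillation detector. Values are cpm/g of tissue divided by cpm/g of temporal muscle.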

For series [26], the system named is Nucleic Acid. Briefly: Ratio of drug level in iv dosed dog lung to temporal muscle after 80 mins by gamma-scintillation counting analysis. In kind it is ADME, organism-based, Canis lupus familiaris. The essentials:
as §3

In series [27] the test system is Nucleic Acid. Briefly: Ratio of drug level in iv dosed dog washed heart to temporal muscle after 80 mins by gamma-scintillation counting analysis. In kind it is ADME, organism-based, Canis lupus familiaris. An outline of the steps: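 Dogs received the [11C]-labeled hydantoin intravenously. At necropsy 80 min post-injection, the heart was washed and collected with temporal muscle. Each sample was placed at a fixed position before a thallium-activated NaI scintillation detector. The ratio is cpm/g tissue over cpm/g temporal muscle.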

Series [28] has as its system Nucleic Acid. Briefly: Ratio of drug level in iv dosed dog liver to temporal muscle after 80 mins by gamma-scintillation counting analysis. The format is ADME, organism-based, Canis lupus familiaris. An outline of the steps: as §3
Series [29] deals with Nucleic Acid. The series can be described thus: Ratio of drug level in iv dosed dog bile to temporal muscle after 80 mins by gamma-scintillation counting analysis. The format is ADME, organism-based, Canis lupus familiaris. The essentials:
as §3

Series [30] deals with Nucleic Acid. Briefly: Ratio of drug level in iv dosed dog spleen to temporal muscle after 80 mins by gamma-scintillation counting analysis. In kind it is ADME, organism-based, Canis lupus familiaris. An outline of the steps: as §3
The subject of series [31] is Nucleic Acid. Briefly: Ratio of drug level in iv dosed dog stomach to temporal muscle after 80 mins by gamma-scintillation counting analysis. The format is ADME, organism-based, Canis lupus familiaris. An outline of the steps: as §3
Series [32] relates to Nucleic Acid. The series can be described thus: Ratio of drug level in iv dosed dog pancreas to temporal muscle after 80 mins by gamma-scintillation counting analysis. The format is ADME, organism-based, Canis lupus familiaris. An outline of the steps:
as §3

Series [33] deals with Nucleic Acid. Briefly: Ratio of drug level in iv dosed dog kidney to temporal muscle after 80 mins by gamma-scintillation counting analysis. The format is ADME, organism-based, Canis lupus familiaris. An outline of the steps: as §3
The subject of series [34] is Nucleic Acid. Briefly: Ratio of drug level in iv dosed dog blood to temporal muscle after 80 mins by gamma-scintillation counting analysis. In kind it is ADME, organism-based, Canis lupus familiaris. The essentials:
as §3

Series [35] has as its system Nucleic Acid. Briefly: Ratio of drug level in iv dosed dog mesenteric fat to temporal muscle after 80 mins by gamma-scintillation counting analysis. The format is ADME, organism-based, Canis lupus familiaris. An outline of the steps:
as §3

`CSCCC1NC(=O)N[11C]1=O` (stereo unspecified): the Drug uptake entry in series [1], in series [2], in [3] and in series [4] was “Active” throughout. In addition, the Drug excretion result in series [5] is given as “metabolite_detected”.
With `CCC1(CC)NC(=O)N[11C]1=O`, the Drug uptake result is listed as “Active” in series [1]; “Active” in series [2]; “Active” in series [3]; “Active” in [4]; “Not Active” in series [6]. In addition, the Drug excretion entry is “metabolite_detected” in series [5] and “metabolite_notdetected” in series [7].
On to `CCCC1(CCC)NC(=O)N[11C]1=O`, for which the Drug uptake result in [1] is recorded as “Active”; in [2], “Active”; in series [3] it was “Active”; in [4], “Active”; in series [6], “Not Active”. The Drug excretion entry in series [5] is given as “metabolite_detected”; in series [7], “metabolite_notdetected”.
In the case of `CC(C)CC1(CC(C)C)NC(=O)N[11C]1=O`, the Drug uptake entry is on record as “Active” in series [1]; “Active” in series [2]; “Active” in series [3]; “Active” in [4]; “Not Active” in series [6]. For the same compound, the Drug excretion entry in series [5] is listed as “metabolite_detected”; in series [7], “metabolite_notdetected”.
In the case of `CC1(CCC(=O)O)NC(=O)N[11C]1=O` (stereo unspecified), the Drug uptake result in series [8] was “Active”; in [1], “Active”; in series [2], “Active”; in [3] it was “Active”; in series [4], “Active”; in [6] it was “Not Active”. Besides, the Drug excretion result in series [5] is “metabolite_detected”; in series [7], “metabolite_notdetected”.
Take `O=C1N[11C](=O)C(c2ccccc2)(c2ccccc2)N1`: the Drug uptake entry in series [9], in series [4], in [11], in [12], in series [13] and in series [14] was “Active” each time. For the same compound, the Drug uptake result in series [15], in series [16], in series [17], in series [18], in series [19] and in series [20] was “Active” each time. In addition, the Drug uptake entry in series [21] and in series [22] was “Active” throughout. The Drug excretion result in [5] and in series [10] was “metabolite_detected” in each case.
With `O=C1N[11C](=O)C(c2ccc(Cl)cc2)(c2ccc(Cl)cc2)N1`, the Drug uptake result in series [9] and in [4] was “Active” throughout. Besides, the Drug excretion entry in [5] and in series [10] was “metabolite_detected” throughout.
For `O=C1N[11C](=O)C(c2ccccc2)N1c1ccccc1` (stereo unspecified), the Drug uptake entry in series [9] and in [4] was “Active” each time. Also, the Drug excretion result in series [5] and in series [10] was “metabolite_detected” in each case.
On to `O=C1NC(c2ccccc2)[11C](=O)N1` (stereo unspecified), for which the Drug uptake entry in series [23] was “Active”. The Drug excretion result in series [24] is listed as “metabolite_detected”. The Ratio in series [25] was 0.73; in [26], 1.05; in series [27], 0.71; in series [28], 2.25; in [29], 0.83; in series [30], 0.81. Also, the Ratio is given as 0.76 in series [31]; 0.63 in series [32]; 1.91 in [33]; 0.93 in series [34]; 0.25 in series [35].

The values are drawn from ChEMBL document CHEMBL3272253, “Relationship of molecular structure to in vivo scintigraphic distribution patterns of carbon-11 labeled compounds. 3. (11C)Hydantoins” (J Med Chem, 1976).
